Screens from PubChem BioAssay.
B2AR ag – beta2AR agonists driving receptor internalization, primary screen, cell-based, FAP fluorogen, flow cytometry; Am2.2-beta2AR cells; response, % (test concentration not listed); 0.43% of 340,000 active; AID 504454, 2011;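 active = response above a set limit, near 3 SD of response in nonfluorescent compounds, cut at about 42% in these data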
Target sequence (P07550 whole entry, looked up): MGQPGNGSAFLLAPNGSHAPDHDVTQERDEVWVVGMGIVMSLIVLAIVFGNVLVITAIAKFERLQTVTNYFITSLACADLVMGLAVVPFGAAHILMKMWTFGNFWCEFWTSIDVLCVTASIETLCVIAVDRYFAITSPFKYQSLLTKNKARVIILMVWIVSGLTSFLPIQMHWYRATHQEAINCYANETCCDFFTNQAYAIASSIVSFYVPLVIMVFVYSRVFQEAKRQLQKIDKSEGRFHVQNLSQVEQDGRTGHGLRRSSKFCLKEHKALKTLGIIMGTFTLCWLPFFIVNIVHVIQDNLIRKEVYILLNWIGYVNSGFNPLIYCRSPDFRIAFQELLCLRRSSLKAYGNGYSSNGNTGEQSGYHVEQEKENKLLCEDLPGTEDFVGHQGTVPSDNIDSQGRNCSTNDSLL
MC4R barr agon – MC4R agonists recruiting beta-arrestin, primary screen, cell-based, luminescence, agonist arm of biased-ligand search | Melanocortin receptor 4 (Homo sapiens), P32245 | 0.98% of 360,000 active | activation, % at 8.9 µM | U2OS MC4R beta-arrestin complementation; percent of melanotan II response, DMSO zero;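 active = activation above a per-plate cutoff, the mean activation of sample wells on that plate plus 3 SD, cut at about 8% in these data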
HTR2A ag – mouse Htr2a agonists via beta-arrestin recruitment, primary screen, cell-based, luminescence. activation, % at 7.6 µM. 0.66% of 360,000 active. AID 624169, 2012. 5-hydroxytryptamine receptor 2A (Mus musculus), P35363. CHO-K1 mHTR2A beta-arrestin complementation; percent of 30 µM serotonin response;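 active = activation above a run cutoff, the mean activation of all tested compounds plus 3 SD, cut at about 14% in these data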;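 note: 0% = plate median of compound wells and 100% = 30 µM serotonin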
MC4R antagonist – MC4R antagonists of cAMP signaling, primary screen, cell-based, TR-FRET, antagonist arm of biased-ligand search | Melanocortin receptor 4 (Homo sapiens), P32245 | 0.48% of 360,000 active | MC4R-expressing cells, MTII-stimulated cAMP, LANCE TR-FRET | inhibition, % at 6.5 µM | AID 540295, 2011;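 active = inhibition above its plate's cutoff, the mean of tested wells on that plate plus 3 SD, cut at about 29% in these data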;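 note: 0% = Melanotan II alone and 100% = Melanotan II plus saturating MCL0020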
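Material: human MC4R-expressing U2OS cells. Probe or stimulus: Melanotan II challenge. Dosing: 6.5 µM single dose. Times: 30-min compound, 1-h challenge, 1-h detection, room temperature. Technique: TR-FRET with Eu-cAMP and labeled anti-cAMP, 671 nm. Replication: singlicate.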
TAAR1 ag – human TAAR1 agonists, primary screen, Fluo-8 calcium fluorescence, CHO RD-HGA16 cells. Trace amine-associated receptor 1 (Homo sapiens), Q96RJ0. vehicle wells 0%, saturating PEA agonist 100%. activation, % at 3 µM. 0.99% of 360,000 active;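 active = activation above the mean activation of all test compounds in the run plus 3 SD, cut at about 38% in these data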
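Signal – calcium-sensitive Fluo-8 signal, excitation 470-495, emission 515-575 nm · System – RD-HGA16 (CHO) cells co-expressing Gα16 and hTAAR1 · Incubation – 17-24 h seeding, 75 min 37 °C dye, 30 min RT · Compound dosing – 3 µM single concentration · Repeats – no replicates (n 1)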
TAAR1 antagonist – human TAAR1 antagonists, primary screen, Fluo-8 calcium fluorescence, CHO RD-HGA16 cells; Trace amine-associated receptor 1 (Homo sapiens), Q96RJ0; antagonist; inhibition, % at 3 µM; 1.5% of 360,000 active; AID 624466, 2012;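 active = inhibition above a per-plate cutoff, the mean inhibition of test compounds on that plate plus 3 SD, cut at about 49% in these data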;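 note: 0% = DMSO plus EC80 beta-PEA response and 100% = DMSO alone without agonist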
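Test system – hTAAR1-expressing CHO RD-HGA16 cells, Gα16-coupled · Reagent – β-PEA at EC80 concentration, post-compound challenge · Compound dosing – 3 µM, single point · Timing – 140 s kinetic read after compound, 140 s after agonist · Detection – Fluo-8 intracellular calcium dye fluorescence, real-time kinetic reads · Control set – DMSO and EC80 PEA controls · Repeats – n of 1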
Starred values were filed as active, the others as inactive; x = no result shown. Only some compounds are listed: those with a hit (about 4.3% of all), similar ones and a draw of the others.

SMILES | B2AR ag | MC4R barr agon | HTR2A ag | MC4R antagonist | TAAR1 ag | TAAR1 antagonist
COc1ccc(N(C)S(=O)(=O)c2cccc(C(=O)Nc3nc4ccccc4[nH]3)c2)cc1 | -3.7 | 0.7 | 1.9 | 16.3 | 8.6 | 54.7*
COc1cc(/C=C(\C#N)C(=O)Nc2cccc3ncccc23)cc(OC)c1OC | 4.2 | -0.4 | -1.2 | 6.0 | 31.9 | -8.7
C#CCNC(=O)C1=C[C@H](c2csc3ccccc23)[C@@H](CCCO)[C@H](OCC)O1 | 6.6 | 0.0 | 0.2 | -3.2 | 4.8 | 9.1
CN(C)CCCN(C(=O)c1ccc2c(c1)CCCC2)c1nc2cc3c(cc2s1)OCO3 | 13.3 | 8.6* | -8.1 | -3.9 | 41.0* | -7.4
CC(C)CCCN1C(N(C)C)=NC[C@@H]1Cc1ccccc1 | -5.6 | 1.0 | -0.4 | 3.7 | 9.0 | 16.8
CCOC(=O)c1sc(NC(=O)Nc2ccc(Cl)cc2)cc1C | 5.2 | -0.7 | 0.7 | 2.5 | 12.9 | 82.5*
COc1ccc(CNC(=O)N2[C@H]3CC[C@@H]2C=C(c2ccc(F)cc2OCc2ccccc2)C3)cc1OC | x | -0.6 | -2.4 | 9.9 | 8.0 | 49.0*
C#CCOCC1CNC(=S)O1 (configuration not stated) | x | -0.7 | -1.8 | -7.5 | 0.1 | 11.0
COc1ccc(CC2=CC(=O)c3ccccc3C2=O)cc1 | 56.5* | -0.6 | -9.5 | 2.0 | 6.5 | 33.7
O=C1C2CC=CCC2C(=O)N1Nc1ccccc1 (configuration not stated) | 8.3 | 0.6 | 1.6 | 26.0 | 4.1 | -1.4
OC(COc1ccccc1Cl)CN1CCN(CC(O)COc2ccccc2Cl)CC1 (configuration not stated) | 9.5 | 0.6 | -7.8 | 1.8 | 28.5 | 50.5*
C=CCNc1cccc2c1S(=O)(=O)N[C@@H](CC(C)C)CO2 | x | x | x | x | -1.1 | -7.2
Cc1cc(C(=O)OCC(=O)Nc2cc(S(=O)(=O)N3CCOCC3)ccc2Cl)c(C)o1 | 3.1 | 1.8 | 3.3 | 4.2 | 0.9 | -6.5
CC(C)NS(=O)(=O)c1ccc(NC(=O)C(C)OC(=O)CCC2CCCC2)cc1 (configuration not stated) | -7.2 | 8.4* | 1.2 | 8.9 | 29.1 | -1.7
CCCc1cc(=O)oc2cc(OCC(=O)N3CCN(C(=O)C4COc5ccccc5O4)CC3)ccc12 (configuration not stated) | 6.9 | -2.7 | -1.3 | 2.9 | 7.1 | 49.1*
CC(C)c1ccc(-c2c(C#N)c(N)nc(SCC(=O)N3CCCCCC3)c2C#N)cc1 | x | x | x | x | 5.0 | -5.8
COc1cccc(CNc2ccc3[nH]c(=O)[nH]c3c2)c1OCc1ccc(F)cc1 | 11.7 | -0.6 | 0.5 | -0.4 | 6.6 | 50.1*
O=C(CCc1nc2sc3c(c2c(=O)[nH]1)CCCC3)Nc1cccc(Cl)c1 | -5.1 | 8.3* | 3.0 | -0.9 | 4.9 | 12.2
Cc1ccc(NC(=O)C2(c3ccccc3)CC2(Cl)Cl)cc1C (configuration not stated) | -2.2 | -0.8 | -8.8 | 4.0 | 9.1 | 8.0
COCCCn1c(N)c(-c2nc3ccccc3n2C)c2nc3ccccc3nc21 | 10.1 | -5.1 | 0.5 | 8.2 | 22.5 | 49.2*
CCc1cc(=O)oc2c(C)c(OC(C)C(=O)NCCCN3CCOCC3)ccc12 (configuration not stated) | -1.6 | -2.9 | 7.3 | 15.5 | 1.4 | -2.1
COc1ccc(CCNC(=O)C2CC(=O)N(c3ccc(C)cc3)C2)cc1 (configuration not stated) | 2.3 | 0.1 | 1.9 | -1.4 | -2.7 | -2.6
CC(NC(=O)/C(C#N)=C/c1ccc(Cl)c([N+](=O)[O-])c1)c1ccccc1 (configuration not stated) | x | x | x | x | 38.6* | 20.5
